# Assay outcomes (PubChem BioAssay)
# A selection: hits, their analogues and other compounds. The true share with any hit is near 2.3%.
# Scp-1 inhibitor: blocks human Scp-1 phosphatase activity; AID 493091; inhibition, % at 20 µM; 340,000 tested, 0.88% active; Recombinant Scp1, phosphopeptide, malachite green phosphate absorbance; Q9GZU7;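 active = inhibition above about 50% at 20 µM, limit read from the data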;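 also: plate controls were DMSO wells with enzyme for no effect and wells lacking enzyme for full effect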
#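 Times: enzyme reaction 45 min at room temperature, colour 5 min, stabilisation 30 min. Material: SCP-1 catalytic fragment, aa 76-261. Medium: Acidic Tris acetate buffer with magnesium and detergent. Signal: colorimetric free-phosphate detection, absorbance 630 nm. Read-out basis: % inhibition of SCP-1 phosphate liberation. Reagent: Phosphorylated 17-residue peptide substrate.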
# SUMO1 PPI mod: modulators of human SUMO1-mediated protein-protein interactions; P63165; SUMO1 binding to a labelled peptide, TR-FRET, 1 h; inhibition, % at 20 µM; 360,000 tested, 0.33% active; AID 602429; in the data active = inhibition above about 37%
# Target sequence (P63165 whole entry, looked up): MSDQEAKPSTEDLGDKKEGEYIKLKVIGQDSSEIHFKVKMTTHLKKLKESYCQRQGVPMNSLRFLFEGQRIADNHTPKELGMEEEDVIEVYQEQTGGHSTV
# STEP block: blocks human striatal-enriched tyrosine phosphatase | P54829 | recombinant STEP, OMFP fluorogenic substrate, fluorescence | inhibition, % at 20 µM | 360,000 tested, 0.25% active;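 active = inhibition at 20 µM, scaled per plate between control wells, above about 37%, limit read from the data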;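 also: 0% = DMSO with enzyme and substrate and 100% = substrate only without enzyme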
# Target sequence (P54829 whole entry, looked up): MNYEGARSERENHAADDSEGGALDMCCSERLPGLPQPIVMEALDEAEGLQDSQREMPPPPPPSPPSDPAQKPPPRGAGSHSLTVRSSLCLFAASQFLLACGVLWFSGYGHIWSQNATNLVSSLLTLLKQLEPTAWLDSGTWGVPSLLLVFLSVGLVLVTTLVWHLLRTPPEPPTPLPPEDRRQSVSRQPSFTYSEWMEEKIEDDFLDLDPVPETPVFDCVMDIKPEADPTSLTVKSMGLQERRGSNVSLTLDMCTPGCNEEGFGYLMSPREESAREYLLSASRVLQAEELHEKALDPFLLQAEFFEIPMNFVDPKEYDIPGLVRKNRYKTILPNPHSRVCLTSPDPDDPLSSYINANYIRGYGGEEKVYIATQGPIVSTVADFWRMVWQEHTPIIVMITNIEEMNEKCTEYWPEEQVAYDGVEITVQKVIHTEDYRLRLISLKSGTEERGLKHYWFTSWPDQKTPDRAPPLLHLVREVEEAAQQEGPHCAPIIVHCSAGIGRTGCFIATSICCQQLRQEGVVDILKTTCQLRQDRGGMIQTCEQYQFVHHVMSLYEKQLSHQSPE
#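 Material: STEP (striatal-enriched tyrosine phosphatase) enzyme, cell-free | Medium: 50 mM Bis-Tris pH 6.0 with 2.5 mM DTT and 0.005% Tween 20 | Read-out: Percent inhibition scaled to no-enzyme and uninhibited-enzyme controls, plate-pattern corrected | Signal: Fluorescence read at 480 nm ex / 540 nm em | Times: 20 min reaction, room temperature, in the dark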
# DNMT1 block: inhibitors of human DNMT1. 360,000 tested, 0.83% active. DNMT1 molecular beacon, Hinp1I cleavage, fluorescence. inhibition (reported as % activation of signal), % at 10 µM. AID 588458; in the data active = inhibition above about 50%
# Rpn11 block: blocks the human proteasome subunit Rpn11. human 26S proteasome, Ub4-pepOG fluorescence polarization; 20S core pre-blocked with epoxomicin. 360,000 tested, 0.59% active. AID 588493. O00487. inhibition, % at 20 µM;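 active = inhibition at 20 µM, scaled to each plate's controls, above about 33%, limit read from the data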
# LMPTP inh: LMPTP (human) inhibition; 360,000 tested, 0.22% active; inhibition, % at 20 µM; recombinant LMPTP-A, OMFP fluorogenic substrate, fluorescence intensity; AID 651560; P24666;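 active = compounds that cut the enzyme signal by at least half of the control window in the single-dose screen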;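 also: plate controls were DMSO wells with enzyme plus substrate for no effect and substrate without enzyme for full effect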
#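 Assay system: LMPTP-A enzyme. Input: 0.625 nM LMPTP-A final. Probe or stimulus: 400 µM OMFP. Compound dosing: single 20 µM dose. Schedule: 50 min dark incubation at room temperature. Detection: fluorescence intensity of OMFP turnover product. Read-out: percent inhibition versus substrate-only and uninhibited controls. Benchmarks: no-enzyme low control, uninhibited high control.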
# Rpn11 confirm: confirmation of human proteasome Rpn11 inhibitors. AID 602318. 1,900 tested, 29% active. purified human 26S proteasome, Ub4-pepOG fluorescence polarization; proteasome pretreated with epoxomicin. inhibition, % at 20 µM. shares compounds with Rpn11 block
# MMP-2 inh: blocks human MMP-2, flagging nonselective RPN11 hits; inhibition, % at 20 µM; recombinant MMP-2, FRET peptide cleavage fluorescence; 1,900 tested, 4% active; shares compounds with Rpn11 block; AID 602330;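 also: human MMP-2 activated beforehand with APMA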
# Thrombin FP: blocks bovine thrombin, flagging nonselective RPN11 hits; shares compounds with Rpn11 block; bovine thrombin cleavage of Ub4-pepOG, fluorescence polarization; inhibition, % at 20 µM; 1,900 tested, 13% active;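 active = mean inhibition at least 40% at 20 µM, or signal 3 deviations below plate average, so some actives read negative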;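 also: plate controls were thrombin with DMSO for no effect and buffer wells lacking thrombin for full effect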
# STEP inh conf: STEP (human) phosphatase inhibition, single concentration confirmation | inhibition, % at 20 µM | 520 tested, 32% active | shares compounds with STEP block | recombinant STEP, OMFP fluorogenic substrate, fluorescence; call rule not given here;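 also: 0% = enzyme with substrate plus DMSO and 100% = substrate without enzyme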
# Active calls of the source: *; i = inactive; · = no result shown. Rule as the data show it, unless noted: active = inhibition above about 40%; inactive = the rest.
SMILES,Scp-1 inhibitor,SUMO1 PPI mod,STEP block,DNMT1 block,Rpn11 block,LMPTP inh,Rpn11 confirm,MMP-2 inh,Thrombin FP,others
CN1CCc2c(sc(/N=C/c3c[nH]c4ccccc34)c2C(N)=O)C1,-8,92*,51*,-41,114*,67*,3,-25,4,STEP inh conf=0
Cn1nnnc1Sc1ncnc2scc(-c3ccc([N+](=O)[O-])cc3)c12,-3,-29,0,10,-17,-1,·,·,·,
CCC1=[N+](CC(=O)c2ccc(C)cc2)CCn2c(C)ccc21,3,-7,-2,-5,0,-1,·,·,·,
CCN(CC(=O)NCc1ccc(Cl)cc1)C(=O)CSCC(=O)Nc1cccc(C)c1,-5,-1,3,3,-2,2,·,·,·,
Cc1ccc(NC(=O)C2(C)CCN2C(=O)CC(c2ccccc2)c2ccccc2)cc1 (centres undefined),·,1,0,-5,0,3,·,·,·,
COCC(=O)N1C[C@H](C)[C@H](OC)CN(C)C(=O)c2cc(NC(=O)Nc3cccc(F)c3)ccc2OC[C@@H]1C,·,3,·,·,·,1,·,·,·,
CC(=O)c1sc(NC(=O)c2ccc(F)c(F)c2)nc1C,44,-10,58*,1,15,42,·,·,·,STEP inh conf=16
CCc1ccccc1NC(=O)CN1C(=O)C2CCCN2c2ncc(Cl)cc21 (centres undefined),6,-5,5,-4,41*,-1,9,-19,5,
N/C(=N\OC(=O)c1cccc2ccccc12)c1cccc([N+](=O)[O-])c1,49,-7,62*,43,81*,10,13,32,-6,STEP inh conf=24*
CSc1nc(N)nc(SCC(=O)CC(=O)OC(C)C)c1C#N,-10,6,-3,-6,78*,1,-3,-22,-17,
Cc1cccc(NC(=O)c2cc(Cl)ccc2[N+](=O)[O-])c1,-7,-14,0,-2,73*,0,-8,-47,-4,
Cc1cc(NC(=O)CCC(=O)N(c2cccnc2)C(C(=O)NC2CCCC2)c2ccccc2)no1 (centres undefined),17,-1,-2,-1,-2,-1,·,·,·,
c1ccc(-n2cnc3cc(NCc4ccco4)ccc32)cc1,-8,3,-4,-5,5,0,·,·,·,
CC1=Nc2ccccc2/C1=C\c1nc(-c2ccccc2)oc1O,-4,-7,0,-12,44*,1,43*,-5,22,
CCOC(=O)c1ccccc1N/C=C1\CCCCC1=O,-11,-13,58*,3,-1,-1,·,·,·,STEP inh conf=1
Cc1ccc2sc(-c3ccc(NC(=O)/C=C\C(=O)O)cc3)nc2c1,9,13,1,-2,12,2,·,·,·,
O=C(c1ccc(F)cc1)c1cn[nH]c1-c1ccccc1O,2,3,1,0,-5,0,·,·,·,
O=C(O)c1ccc(NC(=S)NC(=O)c2ccc(-c3ccc(Br)cc3)o2)cc1,8,86*,97*,6,145*,80*,74*,23,26,STEP inh conf=11
COc1ccc(N2CCN(C(=O)c3ccc4c(c3)NC(=O)C(CSCc3ccccc3F)N4)CC2)cc1 (centres undefined),·,8,5,-9,47*,14,31,30,22,
C=CCNC(=O)c1cccc2c1C(=O)c1ccc(N3CCOCC3)cc1S2(=O)=O,-3,-39,0,2,49*,1,30,-21,13,
O=C(Nc1ccc2oc(-c3ccncc3)nc2c1)c1ccc(Br)o1,16,5,67*,1,76*,28,-13,8,-24,STEP inh conf=3
c1ccc(OCCNc2nc(NCC3CC3)nc3cc(-c4ccccc4)sc23)cc1,·,-3,43*,-15,0,5,·,·,·,STEP inh conf=7
O=C(NCc1n[nH]c(=S)n1-c1ccc(F)cc1)c1ccc(S(=O)(=O)N2CCOCC2)cc1,-1,2,0,1,92*,-2,-5,53*,-10,
CCCCC[C@@H]1C=C(C(=O)O)[C@H](c2ccc3c(c2)OCO3)N1S(=O)(=O)c1ccc(C)cc1,-4,6,0,4,7,-1,·,·,·,
COC(=O)[C@]1(C)N[C@H](CN(C)C(=O)c2ccccc2)[C@@H]2C(=O)N(C)C(=O)[C@@H]21,-2,0,-3,3,-2,-1,·,·,·,
SMILES,Scp-1 inhibitor,SUMO1 PPI mod,STEP block,DNMT1 block,Rpn11 block,LMPTP inh,Rpn11 confirm,MMP-2 inh,Thrombin FP,others
CCOC(=O)C1=C(c2ccccc2)N=c2s/c(=C\c3cc(OC)c(OC)c(OC)c3)c(=O)n2C1c1cccs1 (centres undefined),-8,14,2,1,28,1,·,·,·,
COc1ccc(Nc2nc3ccc(C)cc3cc2C#N)c(OC)c1,-5,2,-1,-11,42*,4,-12,-15,-13,
COc1cc(/C=C2\SC(=S)N(CC(=O)O)C2=O)ccc1OC(=O)c1ccco1,-5,-4,1,-1,31,-1,·,·,·,
COc1cccc(C(=O)OCC(=O)c2c[nH]c3ccccc23)c1O,-6,-1,0,-8,-6,1,·,·,·,
COC(=O)c1[nH]c2c(c1C)C(=O)CC(c1ccccc1)C2 (centres undefined),-5,0,3,-1,5,0,·,·,·,
O=C(COC(=O)COc1ccc(Br)cc1)NCc1ccccc1,-7,0,2,-1,4,0,·,·,·,
CCC(C(=O)NCc1ccco1)N(C(=O)CNS(=O)(=O)c1ccccc1)c1ccc(OC)cc1 (centres undefined),-5,0,3,2,-3,-1,·,·,·,
N/C(=N\c1nc2c(c(=O)[nH]1)CCC2)Nc1cccc2ccccc12,1,1,1,2,36*,-1,47*,-6,6,
CCN(CC(=O)Nc1ccc(NC(C)=O)cc1)C(=O)c1cccc(S(=O)(=O)N2c3ccccc3CC2C)c1 (centres undefined),-7,4,2,-2,9,1,·,·,·,
CC(C)(C)c1nc2ccccc2c2nnc(SCC(=O)Nc3nccs3)n12,-3,2,1,21,5,0,·,·,·,
O=C(Nc1ccc2oc(-c3ccncc3)nc2c1)c1ccc2c(c1)OCO2,35,44*,74*,33,169*,67*,6,i,0,STEP inh conf=3
O=C1N/C(=C/c2ccc(N3CCOCC3)o2)C(=O)N1c1ccccc1,5,-13,-1,-2,59*,-2,166*,20,166*,
O=C(CCC(=O)NCCCc1ccccc1)NCCCc1ccccc1,-3,0,119*,-1,-9,-2,·,·,·,STEP inh conf=15
